{
  "source": "ChEMBL document CHEMBL2062460",
  "about": "“Disubstituted thiourea derivatives and their activity on CNS: synthesis and biological evaluation” (Eur J Med Chem, 2012)",
  "key": {"[1]": {"tested_on": "Staphylococcus epidermidis", "assay": "Antibacterial activity against methicillin-resistant Staphylococcus epidermidis clinical isolate 341/09 after 18 hrs by twofold serial agar dilution technique", "assay_type": "functional", "conditions": "clinical isolate 341/09, 18 h", "summary_of_the_method": "(§1)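 Clinical isolates came from patients in Warsaw Medical University Hospitals and were classed as methicillin-susceptible or -resistant. MIC was determined by twofold serial agar dilution on Mueller–Hinton II agar (CLSI), 3.125–400 µg/mL in agar, with compounds in methanol or DMSO. Inoculum was 10^4 CFU/mL and plates were read after 18 h at 35 °C.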"}, "HepG2": {"tested_on": "HepG2", "assay": "Cytotoxicity against human HepG2 cells after 96 hrs by MTT assay", "assay_type": "functional", "conditions": "HepG2, 96 h", "summary_of_the_method": "(§2)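 Solid tumour lines were seeded at 1 × 10^5 cells/ml in line-specific media with 10% FCS and antibiotics. Serial dilutions from a 100 mM DMSO stock were added. After 96 h at 37 °C in 5% CO2, viability was read by MTT. The 50% growth-inhibiting concentration (µM) was obtained by linear regression versus untreated controls. Values are means of three independent determinations.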"}, "[2]": {"tested_on": "Human immunodeficiency virus 1", "assay": "Antiviral activity against HIV1 infected in human MT4 cells assessed as virus-induced cytopathogenicity after 4 days by MTT assay", "assay_type": "functional, organism-based", "conditions": "Human immunodeficiency virus 1, MT4, 96 h"}, "DU-145": {"tested_on": "DU-145", "assay": "Cytotoxicity against human DU145 cells after 96 hrs by MTT assay", "assay_type": "functional", "conditions": "DU-145, 96 h", "summary_of_the_method": "as §2"}, "Mus musculus [3]": {"tested_on": "Mus musculus", "assay": "Toxicity in Albino Swiss mouse assessed as motor coordination administered at doses equivalent to 0.1 ED50, ip by rota rod test", "assay_type": "organism-based", "conditions": "in vivo"}, "[4]": {"assay": "Cytotoxicity against human MT4 cells after 96 hrs by MTT assay", "assay_type": "cell-based"}, "[5]": {"tested_on": "Staphylococcus epidermidis", "assay": "Antibacterial activity against methicillin-resistant Staphylococcus epidermidis clinical isolate 315/08 after 18 hrs by twofold serial agar dilution technique", "assay_type": "functional", "conditions": "clinical isolate 315/08, 18 h", "summary_of_the_method": "as §1"}, "[6]": {"tested_on": "Staphylococcus epidermidis", "assay": "Antibacterial activity against methicillin-resistant Staphylococcus epidermidis clinical isolate 317/08 after 18 hrs by twofold serial agar dilution technique", "assay_type": "functional", "conditions": "clinical isolate 317/08, 18 h", "summary_of_the_method": "as §1"}, "[7]": {"assay": "Cytotoxicity against human CRL7065 cells after 96 hrs by MTT assay", "assay_type": "cell-based, CRL-7065", "summary_of_the_method": "(§3)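 Normal fibroblasts seeded at 1 × 10^5 cells/ml in specific media with 10% FCS and antibiotics; serial compound dilutions (100 mM DMSO stock); 96 h at 37 °C, 5% CO2; MTT read-out; 50% proliferation-reduction concentration by linear regression vs untreated controls; mean of three determinations.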"}, "MCF7": {"tested_on": "MCF7", "assay": "Cytotoxicity against human MCF7 cells after 96 hrs by MTT assay", "assay_type": "functional", "conditions": "MCF7, 96 h", "summary_of_the_method": "as §2"}, "Mus musculus [8]": {"tested_on": "Mus musculus", "assay": "Reduction of body temperature in normothermic Albino Swiss mouse administered at doses equivalent to 0.1 ED50, ip measured in rectum by thermistor thermometer analysis", "assay_type": "ADME, organism-based", "conditions": "in vivo"}, "CCRF-CEM": {"tested_on": "CCRF-CEM", "assay": "Cytotoxicity against human CCRF-CEM cells after 96 hrs by MTT assay", "assay_type": "functional", "summary_of_the_method": "(§4)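 Haematological tumour lines were seeded at 1 × 10^5 cells/ml in RPMI-1640 with 10% FCS plus penicillin/streptomycin. Serial dilutions from a 100 mM DMSO stock were added. After 96 h at 37 °C in 5% CO2, viability was read by MTT. The 50% proliferation-inhibiting concentration (µM) was obtained by linear regression against untreated controls, which completed at least three rounds of multiplication. Values are means of three determinations.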"}, "WIL2-NS": {"tested_on": "WIL2-NS", "assay": "Cytotoxicity against human WIL2-NS cells after 96 hrs by MTT assay", "assay_type": "functional", "summary_of_the_method": "as §4"}, "[9]": {"tested_on": "Staphylococcus epidermidis", "assay": "Antibacterial activity against methicillin-resistant Staphylococcus epidermidis clinical isolate 343/09 after 18 hrs by twofold serial agar dilution technique", "assay_type": "functional", "conditions": "clinical isolate 343/09, 18 h", "summary_of_the_method": "as §1"}, "[10]": {"tested_on": "Staphylococcus epidermidis", "assay": "Antibacterial activity against methicillin-resistant Staphylococcus epidermidis clinical isolate 340/09 after 18 hrs by twofold serial agar dilution technique", "assay_type": "functional", "conditions": "clinical isolate 340/09, 18 h", "summary_of_the_method": "as §1"}, "[11]": {"tested_on": "Staphylococcus epidermidis", "assay": "Antibacterial activity against methicillin-resistant Staphylococcus epidermidis clinical isolate 311/08 after 18 hrs by twofold serial agar dilution technique", "assay_type": "functional", "conditions": "clinical isolate 311/08, 18 h", "summary_of_the_method": "as §1"}, "Mus musculus [12]": {"tested_on": "Mus musculus", "assay": "Toxicity in Albino Swiss mouse assessed as motor coordination administered at doses equivalent to 0.1 ED50, ip by chimney test", "assay_type": "organism-based", "conditions": "in vivo"}, "Mus musculus [13]": {"tested_on": "Mus musculus", "assay": "Reduction of 5-hydroxytryptophan-induced head twitch in Albino Swiss mouse administered at doses equivalent to 0.1 ED50, ip", "assay_type": "functional, organism-based"}, "Mus musculus [14]": {"tested_on": "Mus musculus", "assay": "Toxicity in Albino Swiss mouse assessed as locomotor activity administered at doses equivalent to 0.1 ED50, ip measured after 1 hr for 30 mins", "assay_type": "organism-based", "conditions": "in vivo", "summary_of_the_method": "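Spontaneous locomotor activity of single male Albino Swiss mice in photoresistor actometers (two light beams), beam crossings recorded for 30 min, starting 60 min after i.p. compound in 0.5% methylcellulose.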"}, "[15]": {"tested_on": "Staphylococcus epidermidis", "assay": "Antibacterial activity against methicillin-resistant Staphylococcus epidermidis clinical isolate 377/09 after 18 hrs by twofold serial agar dilution technique", "assay_type": "functional", "conditions": "clinical isolate 377/09, 18 h", "summary_of_the_method": "as §1"}, "Mus musculus [16]": {"tested_on": "Mus musculus", "assay": "Anticonvulsant activity in Albino Swiss mouse assessed as protection against pentylenetetrazole-induced mortality administered at doses equivalent to 0.1 ED50, ip", "assay_type": "functional, organism-based"}, "Mus musculus [17]": {"tested_on": "Mus musculus", "assay": "Toxicity in Albino Swiss mouse assessed as effect on amphetamine-induced hyperactivity administered at doses equivalent to 0.1 ED50, ip", "assay_type": "organism-based", "conditions": "in vivo", "summary_of_the_method": "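Compound i.p. in 0.5% methylcellulose 60 min before test; amphetamine 5 mg/kg s.c. 30 min before test; single mice in photoresistor actometers, light-beam crossings counted for 30 min.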"}, "Mus musculus [18]": {"tested_on": "Mus musculus", "assay": "Antinociceptive activity in Albino Swiss mouse administered at doses equivalent to 0.025 to 0.1 ED50, ip", "assay_type": "functional, organism-based"}, "Mus musculus [19]": {"tested_on": "Mus musculus", "assay": "Anticonvulsant activity in Albino Swiss mouse assessed as protection against pentylenetetrazole-induced severity of clonic or tonic seizures administered at doses equivalent to 0.1 ED50, ip", "assay_type": "functional, organism-based"}, "[20]": {"tested_on": "Staphylococcus epidermidis", "assay": "Antibacterial activity against methicillin-resistant Staphylococcus epidermidis clinical isolate 316/08 after 18 hrs by twofold serial agar dilution technique", "assay_type": "functional", "conditions": "clinical isolate 316/08, 18 h", "summary_of_the_method": "as §1"}, "SK-MES-1": {"tested_on": "SK-MES-1", "assay": "Cytotoxicity against human SKMES1 cells after 96 hrs by MTT assay", "assay_type": "functional", "conditions": "SK-MES-1, 96 h", "summary_of_the_method": "as §2"}, "[21]": {"tested_on": "Staphylococcus epidermidis", "assay": "Antibacterial activity against methicillin-resistant Staphylococcus epidermidis clinical isolate 342/09 after 18 hrs by twofold serial agar dilution technique", "assay_type": "functional", "conditions": "clinical isolate 342/09, 18 h", "summary_of_the_method": "as §1"}, "[22]": {"tested_on": "Staphylococcus epidermidis", "assay": "Antibacterial activity against methicillin-resistant Staphylococcus epidermidis clinical isolate 318/08 after 18 hrs by twofold serial agar dilution technique", "assay_type": "functional", "conditions": "clinical isolate 318/08, 18 h", "summary_of_the_method": "as §1"}, "[23]": {"assay": "Cytotoxicity against human MRC5 cells after 96 hrs by MTT assay", "assay_type": "cell-based", "summary_of_the_method": "as §3"}, "CCRF-SB": {"tested_on": "CCRF-SB", "assay": "Cytotoxicity against human CCRF-SB cells after 96 hrs by MTT assay", "assay_type": "functional", "summary_of_the_method": "as §4"}, "SK-MEL-28": {"tested_on": "SK-MEL-28", "assay": "Cytotoxicity against human SK-MEL-28 cells after 96 hrs by MTT assay", "assay_type": "functional", "conditions": "SK-MEL-28, 96 h", "summary_of_the_method": "as §2"}, "Mus musculus [24]": {"tested_on": "Mus musculus", "assay": "Antinociceptive activity in Albino Swiss mouse administered at doses equivalent to 0.025 to 0.1 ED50, ip in presence of naloxone", "assay_type": "functional, organism-based", "summary_of_the_method": "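Acetic acid (0.6%, i.p.) writhing test in male Albino Swiss mice, compound i.p. in 0.5% methylcellulose 60 min prior, with naloxone 5 mg/kg s.c.; writhes counted 10 min from 5 min post-acid; mean ± S.E.M., 8–10 mice per group.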"}},
  "note": "pEC50: −log10 of the molar value. Calls of active or inactive are those of the source. The rule behind the calls is not given here.",
  "data": [
    {"smiles": "Nc1ncnn1/C(S)=N/Cc1ccccc1", "values": [
      {"measurement": "MIC", "setting": "[1]", "value": "> 400", "unit": "µg/mL"},
      {"measurement": "CC50", "setting": "HepG2", "value": 78, "unit": "µM"},
      {"measurement": "pEC50", "setting": "[2]", "value": "< 5.13"},
      {"measurement": "CC50", "setting": "DU-145", "value": 11, "unit": "µM"},
      {"measurement": "Activity", "setting": "Mus musculus [3]", "value": "Non-toxic"},
      {"measurement": "CC50 at 96 h", "setting": "[4]", "value": 7.4, "unit": "µM"},
      {"measurement": "MIC", "setting": "[5]", "value": "> 400", "unit": "µg/mL"},
      {"measurement": "MIC", "setting": "[6]", "value": "> 400", "unit": "µg/mL"},
      {"measurement": "CC50 at 96 h", "setting": "[7]", "value": 47, "unit": "µM"},
      {"measurement": "CC50", "setting": "MCF7", "value": 49, "unit": "µM"},
      {"measurement": "Activity", "setting": "Mus musculus [8]", "value": "Toxic"},
      {"measurement": "CC50", "setting": "CCRF-CEM", "value": 39, "unit": "µM"},
      {"measurement": "CC50", "setting": "WIL2-NS", "value": 52, "unit": "µM"},
      {"measurement": "MIC", "setting": "[9]", "value": "> 400", "unit": "µg/mL"},
      {"measurement": "MIC", "setting": "[10]", "value": "> 400", "unit": "µg/mL"},
      {"measurement": "MIC", "setting": "[11]", "value": "> 400", "unit": "µg/mL"},
      {"measurement": "Activity", "setting": "Mus musculus [12]", "value": "Non-toxic"},
      {"measurement": "Activity", "setting": "Mus musculus [13]", "value": "Active"},
      {"measurement": "Activity", "setting": "Mus musculus [14]", "value": "Non-toxic"},
      {"measurement": "MIC", "setting": "[15]", "value": "> 400", "unit": "µg/mL"},
      {"measurement": "Activity", "setting": "Mus musculus [16]", "value": "inactive"},
      {"measurement": "Activity", "setting": "Mus musculus [17]", "value": "Non-toxic"},
      {"measurement": "Activity", "setting": "Mus musculus [18]", "value": "Active"},
      {"measurement": "Activity", "setting": "Mus musculus [19]", "value": "inactive"},
      {"measurement": "MIC", "setting": "[20]", "value": "> 400", "unit": "µg/mL"},
      {"measurement": "CC50", "setting": "SK-MES-1", "value": 85, "unit": "µM"},
      {"measurement": "MIC", "setting": "[21]", "value": "> 400", "unit": "µg/mL"},
      {"measurement": "MIC", "setting": "[22]", "value": "> 400", "unit": "µg/mL"},
      {"measurement": "CC50 at 96 h", "setting": "[23]", "value": 43, "unit": "µM"},
      {"measurement": "CC50", "setting": "CCRF-SB", "value": 42, "unit": "µM"},
      {"measurement": "CC50", "setting": "SK-MEL-28", "value": 72, "unit": "µM"},
      {"measurement": "Activity", "setting": "Mus musculus [24]", "value": "inactive"}
    ]}
  ]
}
